One experiment is filed under the species Homo sapiens. In words: Selectivity ratio of Ki for recombinant wild-type MAOA from human liver to Ki for recombinant wild-type MAOB from human liver. In short, it runs like this: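 Substrates were p-CF3-benzylamine for MAO-A (243 nm) and benzylamine for MAO-B (250 nm), six concentrations 50–3000 µM, three inhibitor levels. Ki from apparent Km versus inhibitor; selectivity = Ki(MAO-A)/Ki(MAO-B).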

Experiment [1] addresses T1, Amine oxidase [flavin-containing] A (Homo sapiens, UniProt P21397).
T1 sequence (P21397 whole entry): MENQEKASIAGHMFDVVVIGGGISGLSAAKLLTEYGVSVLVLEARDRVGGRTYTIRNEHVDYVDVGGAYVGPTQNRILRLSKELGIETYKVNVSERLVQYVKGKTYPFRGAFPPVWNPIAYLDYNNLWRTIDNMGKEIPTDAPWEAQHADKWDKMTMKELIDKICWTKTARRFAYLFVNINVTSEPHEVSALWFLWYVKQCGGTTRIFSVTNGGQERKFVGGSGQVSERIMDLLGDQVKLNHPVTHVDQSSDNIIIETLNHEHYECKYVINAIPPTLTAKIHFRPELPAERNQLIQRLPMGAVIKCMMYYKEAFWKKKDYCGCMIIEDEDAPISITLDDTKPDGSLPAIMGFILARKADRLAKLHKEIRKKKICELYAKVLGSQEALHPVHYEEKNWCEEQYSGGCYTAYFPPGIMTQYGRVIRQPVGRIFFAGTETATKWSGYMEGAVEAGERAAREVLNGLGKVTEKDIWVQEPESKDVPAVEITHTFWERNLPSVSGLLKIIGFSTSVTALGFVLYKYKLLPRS
Put plainly: Inhibition of recombinant wild-type MAOA from human liver expressed in Pichia pastoris.

A short description of experiment [2]: Inhibition of human MAOB […] mutant.
Experiment [3] in a line: Inhibition of baboon liver MAOB. Set-up: species or system Papio hamadryas. The method, boiled down:
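Baboon liver mitochondrial fractions as MAO-B source, with MMTP as substrate. IC50 from means ± SEM of duplicate determinations. Reversibility was tested by preincubating inhibitor (40 nM) with the mitochondria for 0, 15, 30 and 60 min.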

The target of experiment [4] is T2, Amine oxidase [flavin-containing] B (Homo sapiens, UniProt P27338).
T2 sequence (P27338 whole entry): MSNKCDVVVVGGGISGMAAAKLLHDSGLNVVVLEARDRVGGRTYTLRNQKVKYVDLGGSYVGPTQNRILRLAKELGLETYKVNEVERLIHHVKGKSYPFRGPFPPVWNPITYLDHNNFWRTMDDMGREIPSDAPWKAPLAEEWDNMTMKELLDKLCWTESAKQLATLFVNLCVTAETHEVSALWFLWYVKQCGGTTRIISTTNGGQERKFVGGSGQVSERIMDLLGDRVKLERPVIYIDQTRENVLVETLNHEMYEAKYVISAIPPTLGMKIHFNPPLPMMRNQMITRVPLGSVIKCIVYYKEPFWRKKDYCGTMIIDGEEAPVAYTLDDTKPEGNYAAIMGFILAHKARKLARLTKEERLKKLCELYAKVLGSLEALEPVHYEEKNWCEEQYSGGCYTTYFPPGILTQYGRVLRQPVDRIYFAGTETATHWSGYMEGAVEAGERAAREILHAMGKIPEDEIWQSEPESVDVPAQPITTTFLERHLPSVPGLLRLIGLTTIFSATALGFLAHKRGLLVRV
In words: Inhibition of recombinant wild-type MAOB from human liver expressed in Pichia pastoris.

For the compound `O=C1Nc2ccc(/C=C/c3cccc(Cl)c3)cc2C1=O`, in the experiment filed under Homo sapiens, the Ratio Ki was 2.5. In addition, the Ki (in general, the equilibrium dissociation constant of an inhibitor or competing ligand from its target) in experiment [1] is 5600 nM; in experiment [2] it was 12500 nM; in experiment [4], 1400 nM. Further, in experiment [3], the IC50 (in general, the concentration that gives 50% inhibition) amounted to 20.7 nM.
Regarding `O=C1Nc2ccc(/C=C/c3ccccc3)cc2C1=O`, in the experiment filed under Homo sapiens, the Ratio Ki stood at 5. Further, the Ki in experiment [1] amounted to 780 nM; in experiment [2] it was 1100 nM; in experiment [4], 310 nM. This compound displayed an IC50 in experiment [3] of 41.7 nM.
Turning to `O=C1Nc2ccc(/C=C/c3cccc(F)c3)cc2C1=O`, in experiment [1], the Ki amounted to 2200 nM.

The record behind these values is ChEMBL document CHEMBL1138612, “Inhibition of monoamine oxidase by (E)-styrylisatin analogues” (Bioorg Med Chem Lett, 2009).
